From PubChem BioAssay come the findings set out here.

Assay [1] in a line: reducers of endogenous Her2 protein level, primary screen, SKBR3 breast tumor cells, AlphaScreen, ATP viability (AID 461;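 active = Her2 level under about 52% in both replicate screens, with viability over 70% of control, limit read from the data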;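 for Her2 level: lower value means less Her2 protein in the cells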;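 for viability: percent of carrier control wells set as 100% viability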). The following applies: 18-24 h, measured here: SKBR3 viability, ATP luminescence, at 10 µM. (Alpha assays give light when donor and acceptor beads are brought close together.)
The target of assay [2] is Receptor tyrosine-protein kinase erbB-2 (Homo sapiens) (UniProt P04626). The description is as above. Particulars: 18-24 h, at 10 µM, stronger effect = lower value.
Chain of Receptor tyrosine-protein kinase erbB-2 (Homo sapiens) (P04626 whole entry, looked up): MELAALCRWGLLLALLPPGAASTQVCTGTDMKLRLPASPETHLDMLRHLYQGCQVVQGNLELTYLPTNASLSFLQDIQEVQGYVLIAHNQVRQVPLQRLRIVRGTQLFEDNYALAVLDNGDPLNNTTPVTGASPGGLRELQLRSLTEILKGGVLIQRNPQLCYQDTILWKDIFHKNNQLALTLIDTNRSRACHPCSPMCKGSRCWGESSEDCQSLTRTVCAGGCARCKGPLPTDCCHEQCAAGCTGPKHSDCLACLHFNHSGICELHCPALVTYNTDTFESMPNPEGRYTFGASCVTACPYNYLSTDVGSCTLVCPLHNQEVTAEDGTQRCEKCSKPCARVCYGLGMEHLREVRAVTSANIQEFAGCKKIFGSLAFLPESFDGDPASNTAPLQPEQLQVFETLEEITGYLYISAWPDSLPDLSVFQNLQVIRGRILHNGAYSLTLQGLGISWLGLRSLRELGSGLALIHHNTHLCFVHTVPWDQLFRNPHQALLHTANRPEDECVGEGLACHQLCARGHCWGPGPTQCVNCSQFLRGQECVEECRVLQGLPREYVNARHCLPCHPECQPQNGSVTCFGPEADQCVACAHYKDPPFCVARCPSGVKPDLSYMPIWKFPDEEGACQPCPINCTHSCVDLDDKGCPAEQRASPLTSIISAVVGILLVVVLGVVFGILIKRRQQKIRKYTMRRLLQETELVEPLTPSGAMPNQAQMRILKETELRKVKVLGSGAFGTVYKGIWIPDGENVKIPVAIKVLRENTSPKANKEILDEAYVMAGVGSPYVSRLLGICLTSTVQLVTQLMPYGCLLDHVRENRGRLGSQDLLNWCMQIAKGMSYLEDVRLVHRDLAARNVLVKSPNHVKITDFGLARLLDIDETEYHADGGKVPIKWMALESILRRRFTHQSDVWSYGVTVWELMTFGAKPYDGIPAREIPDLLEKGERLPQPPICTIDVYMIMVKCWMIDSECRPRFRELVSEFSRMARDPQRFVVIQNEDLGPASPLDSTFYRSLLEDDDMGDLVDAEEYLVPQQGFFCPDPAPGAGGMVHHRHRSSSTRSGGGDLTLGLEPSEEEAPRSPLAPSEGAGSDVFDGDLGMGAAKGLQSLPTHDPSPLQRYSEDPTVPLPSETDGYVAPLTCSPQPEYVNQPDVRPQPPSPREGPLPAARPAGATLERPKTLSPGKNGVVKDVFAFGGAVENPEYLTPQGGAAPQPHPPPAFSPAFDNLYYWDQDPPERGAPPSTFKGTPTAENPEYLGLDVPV
Assay [3] is described as follows: SK-BR-3 cell growth inhibitors, pilot screen, 24 h, human (AID 572;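 active = viability at or below 10% of carrier control in both of two separate runs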;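 note: compound exposure lasted between 18 and 24 h rather than exactly 24 h; 100% = carrier-treated control wells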). The following applies: SK-BR-3 viability, CellTiter-Glo luminescence, at 10 µM, stronger effect = lower value. (Cellular ATP, detected with luciferase, serves as a proxy for viable cell number.)
The nature of assay [4]: HUVEC growth inhibition – cell-based, human, primary screen (AID 575;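 active = viability at or below 30% in both replicate assays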;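 note: 100% = median of untreated cell wells with 0.1% DMSO on each plate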). The following applies: HUVEC proliferation, CellTiter-Glo luminescence, 72 h; at 10 µM; stronger effect = lower value. Put shortly:
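Test system: primary human umbilical vein endothelial cells. Quantity: 1250 cells/well. Compound: single 10 µM dose, 0.1% DMSO, from 5x medium stock. Timing: 72 h treatment at 37 °C. Detection: ATP-based CellTiter-Glo luminescent read. Benchmarks: vehicle and MePR control wells. Format: 384-well plates coated with collagen.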

The nature of assay [5]: growth inhibitors of H69AR lung tumor, primary screen, human, duplicate replicates (AID 580).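 Note: 100% = mean luminescence of untreated wells and 0% = no signal.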 Particulars: H69AR lung tumor cells viability, ATP luminescence, 72 h; at 10 µM; stronger effect = lower value.
Assay [6] is described as follows: reversal of MRP1-mediated doxorubicin resistance, pilot screen, H69AR cells, doxorubicin co-treatment (AID 601;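 active = viability loss from added drug above about 55%, and viability with drug at most 40%, in both replicates, limit read from the data, passing the limit was not always enough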). Particulars: CellTiter-Glo, 72 h, at 10 µM; for differential viability (reversal): stronger effect = higher value.
Assay [7] can be described thus: 384-well plate pilot, post-Golgi transport modulator project, inhibition of yeast transport mutant growth (AID 636; in the data active = inhibition above about 31%). The following applies: absorbance 615 nm, about 18 h, stronger effect = higher value.
Assay [8] is described as follows: growth suppression of yeast trafficking mutant, preliminary HTS, modulators of trafficking downstream of Golgi apparatus project, 1536-format plate, OD 615 nm (AID 637; in the data active = inhibition above about 30%). The following applies: yeast transport mutant growth, absorbance 615 nm, 18 h; stronger effect = higher value.
Setting [9] is: H69AR cells + 2 uM doxorubicin, measured here: viability with 2 uM doxorubicin, stronger effect = lower value.
Setting [10] is: H69AR cells, compound alone cytotoxicity.

Activity calls are given as the source filed them.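 Rule for the calls, unless noted: active = viability at or under a set limit in both replicates, limit being median viability minus 3 SD (cut at about 48% in these data, passing the limit was not always enough); inconclusive = at or under the limit in just one replicate; inactive = at or above the limit in both replicates.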

Broadly, the viability is a read-out of living cells in per cent, often relative to untreated cells. The inhibition is the relative decrease from the control value, in per cent. Take `O=C(COC(=O)Cc1cccc(C(F)(F)F)c1)NCC1CCCO1` (stereo not given): the viability is 94% in assay [1]; 94% (inactive) in assay [3]; 96.5% (inactive) in assay [4]; 96.4% (inactive) in assay [5]; 73.5% in assay [6] (setting [9]); 96.4% in assay [6] (setting [10]). For the same compound, the Her2 level in assay [2] was 98.5% (inactive). For the same compound, in assay [6] (H69AR cells + 2 uM doxorubicin), the differential viability (reversal) is 22.8% (inactive). In addition, the inhibition in assay [7] is -5.13% (inactive); in assay [8], -4.36% (inactive).

Regarding `CCOC(=O)C1CCN(Cc2ccc(C(=O)OC)cc2)CC1`, the viability in assay [1] was 93.5%; in assay [3] it was 93.5% (inactive); in assay [4] it was 87% (inactive); in assay [5] it was 87.4% (inactive); in assay [6] (setting [9]), 83.2%; in assay [6] (setting [10]) it was 87.4%. Moreover, the Her2 level in assay [2] was 106% (inactive). In addition, the differential viability (reversal) in assay [6] (H69AR cells + 2 uM doxorubicin) was 4.25% (inactive). The inhibition in assay [7] was -4.08% (inactive); in assay [8], -1.8% (inactive).

With `Cc1sc2nc(SCC(=O)NCc3ccco3)n(CCc3ccccc3)c(=O)c2c1C`, the viability in assay [1] was 102%; in assay [3], 102% (inactive); in assay [4] it was 58.3% (inactive); in assay [5], 40% (active); in assay [6] (setting [9]), 54.2%; in assay [6] (setting [10]) it was 40%. In assay [2], the Her2 level was 86.5% (inactive). Besides, the differential viability (reversal) in assay [6] (H69AR cells + 2 uM doxorubicin) was -14.2% (inactive). Further, the inhibition is -6.27% (inactive) in assay [7] and 0.82% (inactive) in assay [8].

On to `CC(=O)N(CCc1ccccc1C)Cc1cc2cc3c(cc2[nH]c1=O)OCO3`, for which the viability in assay [1] is 99%; in assay [3], 99% (inactive); in assay [4], 90.1% (inactive); in assay [5], 91.2% (inactive); in assay [6] (setting [9]), 93.9%; in assay [6] (setting [10]), 91.2%. Also, the Her2 level in assay [2] is 85.5% (inactive). In assay [6] (H69AR cells + 2 uM doxorubicin), the differential viability (reversal) was -2.76% (inactive). For the same compound, the inhibition in assay [7] is -2.03% (inactive); in assay [8] it was 4.44% (inactive).

As for `CCOC(=O)c1[nH]c(C)c(C(=O)Nc2ccccc2F)c1C`, the viability in assay [1] was 89.5%; in assay [3] it was 89.5% (inactive); in assay [4], 61.8% (inactive); in assay [5], 16.1% (active); in assay [6] (setting [9]) it was 67.1%; in assay [6] (setting [10]), 16.1%. Further, the Her2 level in assay [2] is 75.5% (inactive). Also, the differential viability (reversal) in assay [6] (H69AR cells + 2 uM doxorubicin) is -51% (inactive). Further, the inhibition in assay [7] was -4.47% (inactive); in assay [8], 4.13% (inactive).

In the case of `Cc1cccc(N(C)C(=O)c2cc3cc4ccc(C)cc4nc3o2)c1`, the viability was 89% in assay [1]; 89% (inactive) in assay [3]; 57.1% (inactive) in assay [4]; 12% (active) in assay [5]; 48.8% in assay [6] (setting [9]); 12% in assay [6] (setting [10]). For the same compound, the Her2 level in assay [2] is 73.5% (inactive). For the same compound, in assay [6] (H69AR cells + 2 uM doxorubicin), the differential viability (reversal) is -36.7% (inactive). The inhibition in assay [7] was -4% (inactive); in assay [8], -4.26% (inactive).

Turning to `Cc1onc(-c2ccccc2)c1C(=O)N1CCOCC1`, the viability in assay [1] was 110%; in assay [3], 110% (inactive); in assay [4] it was 99.3% (inactive); in assay [5] it was 107% (inactive); in assay [6] (setting [9]) it was 94.4%; in assay [6] (setting [10]) it was 107%. Further, the Her2 level in assay [2] was 87% (inactive). In addition, in assay [6] (H69AR cells + 2 uM doxorubicin), the differential viability (reversal) was 12.6% (inactive). Further, the values for the inhibition in assay [7] and in assay [8] were -3.42% (inactive) and -2.83% (inactive), respectively.

With `Clc1ccccc1OCCCCn1ccnc1`, the viability in assay [1] is 95%; in assay [3] it was 95% (inactive); in assay [4] it was 95.9% (inactive); in assay [5], 83.7% (inactive); in assay [6] (setting [9]) it was 72.3%; in assay [6] (setting [10]) it was 83.7%. The Her2 level in assay [2] is 114% (inactive). Further, in assay [6] (H69AR cells + 2 uM doxorubicin), the differential viability (reversal) was 11.4% (inactive). For the same compound, the figures for the inhibition in assay [7] and in assay [8] were 2.34% (inactive) and -4.33% (inactive), respectively.

Turning to `CCOC(=O)N1CCN(Cc2nc3c(c(=O)[nH]c(=O)n3C)n2Cc2cc(C)ccc2C)CC1`, the viability in assay [1] is 102%; in assay [3] it was 102% (inactive); in assay [4] it was 112% (inactive); in assay [5], 96.1% (inactive); in assay [6] (setting [9]), 88.1%; in assay [6] (setting [10]), 96.1%. The Her2 level in assay [2] is 105% (inactive). In addition, the differential viability (reversal) in assay [6] (H69AR cells + 2 uM doxorubicin) is 7.95% (inactive). For the same compound, the inhibition in assay [7] is -2.27% (inactive); in assay [8], 0.32% (inactive).

Take `CC(=O)Nc1ccc(-c2nn[nH]n2)cc1Cl`: the viability was 87% in assay [1]; 87% (inactive) in assay [3]; 104% (inactive) in assay [4]; 104% (inactive) in assay [5]; 95.6% in assay [6] (setting [9]); 104% in assay [6] (setting [10]). Further, in assay [2], the Her2 level was 89% (inactive). Also, the differential viability (reversal) in assay [6] (H69AR cells + 2 uM doxorubicin) was 8.39% (inactive). In addition, the figures for the inhibition in assay [7] and in assay [8] were -1.6% (inactive) and -2.9% (inactive), respectively.

For `O=C(CN(Cc1cccs1)C(=O)CNS(=O)(=O)c1ccccc1)NCc1ccco1`, the viability in assay [1] is 98%; in assay [3], 98% (inactive); in assay [4], 101% (inactive); in assay [5] it was 101% (inactive); in assay [6] (setting [9]), 88%; in assay [6] (setting [10]) it was 101%. In addition, the Her2 level in assay [2] is 96.5% (inactive). Further, the differential viability (reversal) in assay [6] (H69AR cells + 2 uM doxorubicin) is 12.7% (inactive). Also, the inhibition in assay [7] is 0.13% (inactive); in assay [8], -3.33% (inactive).

With `Cc1cccc(NC(=O)c2cc3ccccc3o2)c1`, the viability in assay [1] is 142%; in assay [3] it was 142% (inactive); in assay [4] it was 75.8% (inactive); in assay [5], 86.3% (inactive); in assay [6] (setting [9]), 78.1%; in assay [6] (setting [10]), 86.3%. For the same compound, in assay [2], the Her2 level was 114% (inactive). Besides, in assay [6] (H69AR cells + 2 uM doxorubicin), the differential viability (reversal) was 8.2% (inactive). The inhibition in assay [7] was -7.4% (inactive); in assay [8] it was -1.27% (inactive).

With `COc1ccccc1NC(=O)CC(NCc1ccccc1)C(=O)O` (stereo not given), the viability was 108% in assay [1]; 108% (inactive) in assay [3]; 110% (inactive) in assay [4]; 89.1% (inactive) in assay [5]; 91.2% in assay [6] (setting [9]); 89.1% in assay [6] (setting [10]). In assay [2], the Her2 level was 80% (inactive). Further, in assay [6] (H69AR cells + 2 uM doxorubicin), the differential viability (reversal) is -2.06% (inactive). Also, the inhibition in assay [7] was -7.43% (inactive); in assay [8] it was -3% (inactive).

Take `C=CCn1c(COc2cccc(C)c2)nnc1SCC(=O)NC(=O)NCc1ccco1`: the viability was 108% in assay [1]; 108% (inactive) in assay [3]; 78.4% (inactive) in assay [4]; 78.2% (inactive) in assay [5]; 81.3% in assay [6] (setting [9]); 78.2% in assay [6] (setting [10]). Also, the Her2 level in assay [2] is 95% (inactive). Also, the differential viability (reversal) in assay [6] (H69AR cells + 2 uM doxorubicin) was -3.14% (inactive). The inhibition in assay [7] is -5.07% (inactive); in assay [8] it was -0.48% (inactive).

On to `Cn1c(NCc2cccc(Br)c2)nc2ccccc21`, for which the viability in assay [1] is 87%; in assay [3], 87% (inactive); in assay [4], 83.7% (inactive); in assay [5], 81.1% (inactive); in assay [6] (setting [9]) it was 73.9%; in assay [6] (setting [10]), 81.1%. Besides, in assay [2], the Her2 level was 86.5% (inactive). Further, the differential viability (reversal) in assay [6] (H69AR cells + 2 uM doxorubicin) was 7.16% (inactive). The values for the inhibition in assay [7] and in assay [8] were -4.27% (inactive) and -3.87% (inactive), respectively.

`Cc1c(C#N)c(N)c(C(=O)c2ccccc2)n1Cc1ccccc1`: the viability was 83.5% in assay [1]; 83.5% (inactive) in assay [3]; 97.3% (inactive) in assay [4]; 87.4% (inactive) in assay [5]; 87.3% in assay [6] (setting [9]); 87.4% in assay [6] (setting [10]). Besides, in assay [2], the Her2 level is 122% (inactive). Besides, the differential viability (reversal) in assay [6] (H69AR cells + 2 uM doxorubicin) is 0.08% (inactive). Also, the inhibition was -7.57% (inactive) in assay [7] and -16.4% (inactive) in assay [8].
